One series concerns HCV1406 TCR. The experiment in a line: Surface plasmon resonance TCR-pMHC binding. As to conditions: authors' ranges based on SPR KD. In general terms: SPR reads the build-up and loss of mass on a sensor chip optically.
The subject of the next series is HLA-A2. As to conditions: thermal denaturation of peptide-HLA-A2 complexes; cited from earlier work.
Series [1] concerns HCV1406 TCR-transduced T-cells. Nature of the series: IFNγ release at high, intermediate and low antigen density. It counts as cell-based, human. As to conditions: peptide-loaded HepG2 cells, 18 hr, ELISA. An outline of the steps:
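Normal-donor PBL transduced with HCV1406 TCR, CD34-enriched and split into CD4+/CD8+ by immunomagnetic selection. HepG2 targets either peptide-pulsed for 2 h or transduced with NS3:1406–1415 minigene–GFP vectors and sorted for high uniform GFP. Co-culture 1:1, 37 °C, 18 h. IFNγ from 1x105 T-cells measured by ELISA in triplicate (mean, SD). CD4+ vs CD8+ compared by unequal-variance two-sample t-tests.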
(In general: An ELISA detects its analyte on a solid surface through an enzyme-linked reagent.)

Series [2] has as its system HCV1406 TCR-transduced T-cells. The experiment in a line: Degranulation CD107a assay. The format is cell-based, human. As to conditions: T2 cells pulsed with 10 μg/mL peptide, 1:1 co-culture, flow cytometry.

Take KLLALGINAV [V1408L]: in the series on HCV1406 TCR, the “affinity category of TCR-pMHC interaction compared to WT” value (“affinity category … compared to WT” for short) is on record as “moderate affinity”. Besides, the “Tm of peptide-HLA-A2” value with HLA-A2 was 61 °C.

With KLVALGINAV [WT], the “IFNγ secretion by CD8^+ T-cells, intermediate antigen density” value in series [1] is given as “strong recognition”. In the series with HLA-A2, the “Tm of peptide-HLA-A2” value was 64 °C.

Consider KLTALGINAV [V1408T], for which the “degranulation (surface CD107a) of CD4^+ TCR-transduced T-cells” value in series [2] is “blunted compared to WT, I1412L, and V1408L”. The “affinity category … compared to WT” value in the series with HCV1406 TCR is listed as “moderate affinity”. The “Tm of peptide-HLA-A2” value in the series on HLA-A2 is 69 °C.

With KLVALGVNAV [I1412V], the “degranulation (surface CD107a) of CD4^+ TCR-transduced T-cells” value in series [2] is “blunted compared to WT, I1412L, and V1408L”. Besides, the “affinity category … compared to WT” value in the series with HCV1406 TCR is given as “moderate affinity”.

As for KLVALGNNAV [I1412N], the “affinity category … compared to WT” value in the series on HCV1406 TCR is reported as “low affinity”. For the same sequence, the “Tm of peptide-HLA-A2” value with HLA-A2 is 59 °C.

For the sequence KLVALGLNAV [I1412L], the “affinity category … compared to WT” value in the series with HCV1406 TCR was “moderate affinity”.

(Values after PMC5647210 (Cancer immunology, immunotherapy : CII, 2017).)
